According to ChEMBL document CHEMBL1148402, “Anti-AIDS agents. 52. Synthesis and anti-HIV activity of hydroxymethyl (3'R,4'R)-3',4'-di-O-(S)-camphanoyl-(+)-cis-khellactone derivatives” (J Med Chem, 2004):

How the values were obtained:
[1] = test system: Human immunodeficiency virus 1; test: Concentration required to inhibit HIV-1 replication in acutely infected H9 lymphocytes by 50%; format: functional, organism-based
Procedure, shortened: (§1)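 H9 T-cells (3 × 10^5 cells/mL) in RPMI 1640 with 10% FCS at 37 °C, 5% CO2, infected with HIV-1 IIIB (125 TCID50). Medium replaced on days 1 and 4 post-infection. Supernatant p24 antigen capture read on day 6. EC50 is the concentration suppressing replication by 50%; TI = IC50/EC50. AZT run as positive control. Averages of at least two experiments.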

[2] = Therapeutic index (IC50/EC50) was determined; conditions: read-out: TI; procedure, shortened: as §1
H9 = test: Concentration required to inhibit uninfected H9 cell growth by 50%; format: functional, cell-based; conditions: Homo sapiens
Procedure, shortened: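 Mock-infected H9 cells handled in parallel under the same conditions as the infection assay, without virus. Viability read by XTT on day 6. IC50 is the concentration toxic to 50% of mock-infected cells. Averages of at least two experiments.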

Rattus norvegicus [3] = test: Half-life in male Sprague-Dawley rats following an intravenous bolus dose at 10-20 mg/kg; format: ADME, organism-based; conditions: in vivo
Procedure, shortened: (§2)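 Adult male Sprague–Dawley rats (approx. 250 g) dosed iv at 10-20 mg/kg and orally as a suspension at 25 mg/kg. Nine 0.4 mL blood samples taken over 8 h. Plasma levels measured by reversed-phase HPLC with UV (320 nm) and fluorescence (ex 320/em 380 nm) detection. Detection limit approx. 50 ng/mL (UV) and 10 ng/mL (fluorescence) from 0.10 mL plasma. Parameters from noncompartmental analysis; half-life from the terminal log-linear phase; N=3–4 rats.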

Rattus norvegicus [4] = test: Volume distribution of compound in male Sprague-Dawley rats following an intravenous bolus dose at 10-20 mg/kg; format: ADME, organism-based; conditions: in vivo; procedure, shortened: as §2
Rattus norvegicus [5] = test: Bioavailability in rat (Sprague-Dawley) (male) (dose 10-20 mg/kg); format: ADME, organism-based; conditions: in vivo; procedure, shortened: as §2
Rattus norvegicus [6] = test: Vss in male Sprague-Dawley rats following an intravenous bolus dose at 10-20 mg/kg; format: ADME, organism-based; conditions: in vivo; procedure, shortened: as §2
Rattus norvegicus [7] = test: Clearance in male Sprague-Dawley rats following an intravenous bolus dose at 10-20 mg/kg; format: ADME, organism-based; conditions: in vivo
[8] = Bioavailability in male Sprague-Dawley rats following an intravenous bolus dose at 10-20 mg/kg; format: ADME, organism-based; conditions: rat, in vivo; procedure, shortened: as §2

EC50 [1] [µM] | T1/2 (Rattus norvegicus [3]) [h] | Vd (Rattus norvegicus [4]) [L/kg] | F (Rattus norvegicus [5]) | Vss (Rattus norvegicus [6]) [L/kg] | Compound | selectivity ratio [2] | IC50 (H9) [µM] | CL (Rattus norvegicus [7]) [L/h/kg] | bioavailability [8] [%]
0.017 |  |  |  |  | CC(=O)OCc1cc2ccc3c(c2oc1=O)[C@@H](OC(=O)C12CCC(C)(C(=O)O1)C2(C)C)[C@@H](OC(=O)C12CCC(C)(C(=O)O1)C2(C)C)C(C)(C)O3 (stereo partly specified) | 676 | 11.6 |  | 
0.187 |  |  |  |  | Cc1cn([C@H]2C[C@H](N=[N+]=[N-])[C@@H](CO)O2)c(=O)[nH]c1=O [ZIDOVUDINE] |  |  |  | 
0.111 | 0.867 | 5.9 | Not detected | 3.89 | Cc1cc(=O)oc2c3c(c(CO)cc12)OC(C)(C)[C@H](OC(=O)C12CCC(C)(C(=O)O1)C2(C)C)[C@@H]3OC(=O)C12CCC(C)(C(=O)O1)C2(C)C (stereo partly specified) | > 135 | > 15 | 284 | 
0.029 |  |  |  |  | CC1(C)Oc2ccc3cc(CO)c(=O)oc3c2[C@@H](OC(=O)C23CCC(C)(C(=O)O2)C3(C)C)[C@H]1OC(=O)C12CCC(C)(C(=O)O1)C2(C)C (stereo partly specified) | 806 | 23 |  | 
0.677 |  |  |  |  | CC1(C)Oc2ccc3cc(CN)c(=O)oc3c2[C@@H](OC(=O)C23CCC(C)(C(=O)O2)C3(C)C)[C@H]1OC(=O)C12CCC(C)(C(=O)O1)C2(C)C (stereo partly specified) | > 23 | > 15.4 |  | 
0.026 |  |  |  |  | CC(=O)OCc1c(C)c2ccc3c(c2oc1=O)[C@@H](OC(=O)C12CCC(C)(C(=O)O1)C2(C)C)[C@@H](OC(=O)C12CCC(C)(C(=O)O1)C2(C)C)C(C)(C)O3 (stereo partly specified) | 567 | 14.8 |  | 
0.059 |  |  |  |  | CC1(C)Oc2ccc3cc(CBr)c(=O)oc3c2[C@@H](OC(=O)C23CCC(C)(C(=O)O2)C3(C)C)[C@H]1OC(=O)C12CCC(C)(C(=O)O1)C2(C)C (stereo partly specified) | > 186 | > 11.1 |  | 
0.049 |  |  |  |  | CC1(C)Oc2ccc3ccc(=O)oc3c2[C@@H](OC(=O)C23CCC(C)(C(=O)O2)C3(C)C)[C@H]1OC(=O)C12CCC(C)(C(=O)O1)C2(C)C (stereo partly specified) | > 328 | > 16.1 |  | 
0.156 |  |  |  |  | Cc1cc(=O)oc2c3c(c(CBr)cc12)OC(C)(C)[C@H](OC(=O)C12CCC(C)(C(=O)O1)C2(C)C)[C@@H]3OC(=O)C12CCC(C)(C(=O)O1)C2(C)C (stereo partly specified) | > 88 | > 13.7 |  | 
3.67 |  |  |  |  | CCN(CC)Cc1cc2ccc3c(c2oc1=O)[C@@H](OC(=O)C12CCC(C)(C(=O)O1)C2(C)C)[C@@H](OC(=O)C12CCC(C)(C(=O)O1)C2(C)C)C(C)(C)O3 (stereo partly specified) | > 4 | > 14.1 |  | 
0.544 |  |  |  |  | CC(=O)OCc1cc2c(C)cc(=O)oc2c2c1OC(C)(C)[C@H](OC(=O)C13CCC(C)(C(=O)O1)C3(C)C)[C@@H]2OC(=O)C12CCC(C)(C(=O)O1)C2(C)C (stereo partly specified) | > 26 | > 14.1 |  | 
0.148 |  |  |  |  | Cc1cc(=O)oc2c3c(c(CN)cc12)OC(C)(C)[C@H](OC(=O)C12CCC(C)(C(=O)O1)C2(C)C)[C@@H]3OC(=O)C12CCC(C)(C(=O)O1)C2(C)C (stereo partly specified) | > 102 | > 15 |  | 
0.0015 | 2.42 | 12 | Not detected | 10.1 | Cc1cc(=O)oc2c3c(ccc12)OC(C)(C)[C@H](OC(=O)C12CCC(C)(C(=O)O1)C2(C)C)[C@@H]3OC(=O)C12CCC(C)(C(=O)O1)C2(C)C (stereo partly specified) |  | 23.6 |  | 

Compound | EC50 [1] [µM] | T1/2 (Rattus norvegicus [3]) [h] | Vd (Rattus norvegicus [4]) [L/kg] | F (Rattus norvegicus [5]) | Vss (Rattus norvegicus [6]) [L/kg] | selectivity ratio [2] | IC50 (H9) [µM] | CL (Rattus norvegicus [7]) [L/h/kg] | bioavailability [8] [%]
Cc1c(CO)c(=O)oc2c3c(ccc12)OC(C)(C)[C@H](OC(=O)C12CCC(C)(C(=O)O1)C2(C)C)[C@@H]3OC(=O)C12CCC(C)(C(=O)O1)C2(C)C (stereo partly specified) | 0.004 | 3.12 | 22.9 |  | 18.5 | 5800 | 24.9 | 284 | 15
Cc1c(CBr)c(=O)oc2c3c(ccc12)OC(C)(C)[C@H](OC(=O)C12CCC(C)(C(=O)O1)C2(C)C)[C@@H]3OC(=O)C12CCC(C)(C(=O)O1)C2(C)C (stereo partly specified) | 0.00011 |  |  |  |  | > 190000 | > 20.9 |  | 
